One may read the EC50 as the concentration needed to bring the measured effect to its halfway point. What is called CC50 is the concentration at which the toxic effect on the cells reaches its halfway point. In general, IC50 refers to the concentration at which inhibition is half-maximal.

The values that follow come from ChEMBL document CHEMBL3232793, “Fused heterocyclic compounds bearing bridgehead nitrogen as potent HIV-1 NNRTIs. Part 1: design, synthesis and biological evaluation of novel 5,7-disubstituted pyrazolo[1,5-a]pyrimidine derivatives” (Bioorg Med Chem, 2014).

Each structure is given as a SMILES string.

In data set [1] the test system is Human immunodeficiency virus 1. The data set can be described thus: Antiviral activity against wild type HIV1 infected in human Hela-JC53 cells assessed as inhibition of viral replication by luciferase reporter gene assay. It is filed as functional, organism-based. As to conditions: Human immunodeficiency virus 1, Hela-JC53.
Data set [2] has as its system Human immunodeficiency virus 1. In words: Antiviral activity against NNRTI-resistant HIV1 harboring K103N mutant infected in human Hela-JC53 cells assessed as inhibition of viral replication by luciferase reporter gene assay relative wild type HIV1. The class given is functional. In general terms: A reporter such as luciferase makes a cellular process visible.
In data set [3] the test system is Human immunodeficiency virus 1. In words: Antiviral activity against NNRTI-resistant HIV1 harboring Y181C mutant infected in human Hela-JC53 cells assessed as inhibition of viral replication by luciferase reporter gene assay relative wild type HIV1. It is filed as functional.
Data set [4] is described as follows: Selectivity index, ratio of compound activity for human HeLa cells to EC50 for wild type HIV1. As to conditions: read-out: Selectivity Index. The class given is toxicity, cell-based.
Data set [5] concerns Human immunodeficiency virus 1. The data set can be described thus: Antiviral activity against HIV1 3B infected in human MT4 cells assessed as virus-induced cytopathic effect by MTT assay. It is filed as functional, organism-based. Conditions: Human immunodeficiency virus 1, 3B. The procedure, abridged:
(§1)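 MT-4 cells, resuspended at 6 × 10⁵ cells/mL, infected with HIV-1 IIIB or HIV-2 ROD at 100–300 CCID50. Compounds added at assay start as serial five-fold dilutions in triplicate wells. Viability read spectrophotometrically by MTT 5 days after infection.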
For orientation: Damage to the host cells serves as the signal in cytopathic effect assays.

Data set [6] is described as follows: Cytotoxicity against human MT4 cells assessed as cell viability by MTT assay. The class given is cell-based. The gist of the method:
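Mock-infected MT-4 cells at 6 × 10⁵ cells/mL, run in parallel triplicate wells with the infected series. Compounds given as serial five-fold dilutions. MTT viability read spectrophotometrically at day 5.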
Background: Tetrazolium assays rely on reduction of a dye to a coloured formazan, in cell work by metabolically active cells.

Data set [7] can be described thus: Selectivity index, ratio of CC50 for human MT4 cells to EC50 for HIV1 3B. It is filed as toxicity, cell-based. Conditions: read-out: Ratio CC50/EC50. The procedure, abridged: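 Selectivity index = CC50 (mock-infected MT-4 cells) / EC50 (IIIB or ROD protection). Both values come from the same 5-day MTT assay run in parallel triplicate wells.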
In data set [8] the target is Human immunodeficiency virus type 1 reverse transcriptase (Human immunodeficiency virus 1, UniProt Q72547). In words: Inhibition of recombinant HIV1 reverse transcriptase assessed as inhibition of biotin-dUTP incorporation in to poly [A] x oligo[dT]15 by ELISA. The gist of the method:
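Colorimetric kit (Roche) ELISA. Homopolymer template/primer bound to the microplate, with biotin-dUTP as the labelled nucleotide and 4 ng recombinant HIV-1 RT per well. Compounds tested at several concentrations.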

Data set [9] concerns Human immunodeficiency virus 2. In words: Antiviral activity against HIV2 ROD infected in human MT4 cells assessed as virus-induced cytopathic effect by MTT assay. It is filed as functional, organism-based. As to conditions: Human immunodeficiency virus 2, ISOLATE ROD. The procedure, abridged: as §1

Turning to `Cc1cc(C#N)cc(C)c1Oc1nc(Nc2ccc(C#N)cc2)nc2[nH]ccc12`, the EC50 in data set [1] turned out to be 0.9 nM. Further, the “fold change (FC)” value in [2] and in [3] was 11 in each case. Besides, the selectivity ratio in [4] was greater than 50000.
As to `Cc1ccnc2c1NC(=O)c1cccnc1N2C1CC1` [NEVIRAPINE], the EC50 in [5] came to 170 nM. For the same compound, the cytotoxic concentration (CC50) in data set [6] is greater than 15000 nM.
Turning to `CC(C)Nc1cccnc1N1CCN(C(=O)c2cc3cc(NS(C)(=O)=O)ccc3[nH]2)CC1` [DELAVIRDINE], the CC50 in data set [6] was greater than 43800 nM. For the same compound, the selectivity ratio in [7] was greater than 277.
For `Cc1cc(C)c(Oc2cc(Nc3ccc(C#N)cc3)nc3ccnn23)c(C)c1`, the IC50 in data set [8] was 2260 nM.
As to `Cc1cc(C#N)cc(C)c1Oc1nc(Nc2ccc(C#N)cc2)nc2cc[nH]c12`, the EC50 in data set [1] stood at 0.8 nM. Also, the “fold change (FC)” value in data set [2] and in [3] was 3.8 in each case. Further, in data set [4], the selectivity ratio is greater than 50000.
Take `Cc1cc(C#N)cc(C)c1Oc1nc(Nc2ccc(C#N)cc2)nc(N)c1Br` [ETRAVIRINE]: the EC50 in data set [9] was determined as 11 nM. Moreover, in data set [6], the CC50 was greater than 4600 nM.
